The text below walks through data of ChEMBL document CHEMBL1124171, “Ergolines as selective 5-HT1 agonists” (J Med Chem, 1988).

Structures are written as SMILES.

One may read the IC50 as the concentration at which inhibition is half-maximal. A higher IC50 goes with weaker potency.

Assay [1] in a line: (§1) Ratio of affinity towards 5-HT1 to 5-HT2 receptor. In outline:
(§2)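 Frontal cortex from male Wistar rats (140–160 g), homogenate pellet in 0.05 M Tris with 10 μM pargyline and 4 mM Ca²⁺, 250–350 μg protein/sample. 5-HT1: 2 nM [³H]-5-HT, nonspecific with 10 μM 5-HT. […] Eleven concentrations, 0.1–10 000 nM, in duplicate. IC50 from curve fitting of specific binding.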

Assay [2] has as its target T1, Serotonin 1 (5-HT1) receptor (Rattus norvegicus, UniProt P28564+P30940+P19327+P28565). As to the kind of experiment: Tested for its binding affinity towards 5-hydroxytryptamine 1 receptor in rat cortical membrane homogenates using radioligand ([3H]5-HT) binding assay. Format: cell membranes. The method in brief: as §2
Assay [3] deals with Serotonin 2 (5-HT2) receptor (Rattus norvegicus, UniProt P30994+P08909+P14842). Description: Binding affinity at 5-hydroxytryptamine 2 receptor from rat frontal cortex homogenates by [3H]-spiperone displacement. The class given is tissue-based.
Assay [4] has as its target T1, Serotonin 1 (5-HT1) receptor. As to the kind of experiment: Binding affinity towards 5-hydroxytryptamine 1 receptor using [3H]5-HT as a radioligand from rat frontal cortex homogenates. Format: tissue-based.
Assay [5] concerns Rattus norvegicus. As to the kind of experiment: Minimum effective dose required to increase (MED) corticosterone in rat serum, sc. The class given is functional. Conditions: read-out: MED. In outline: (§3)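 Male Wistar rats (~150 g). Compound in dilute HCl given sc at graded doses 1 h before decapitation. Whole-brain 5-HIAA measured by LC with electrochemical detection; serum corticosterone measured spectrofluorometrically. Minimum effective dose is the lowest dose giving a significant difference from control (P < 0.05).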

The test system of assay [6] is Rattus norvegicus. As to the kind of experiment: Minimum effective dose required to suppressing (MED) 5HIAA concentration in rat when administered sc. The class given is functional. Conditions: read-out: MED. In outline: as §3
Assay [7] deals with T1, Serotonin 1 (5-HT1) receptor. As to the kind of experiment: Binding affinity towards 5-hydroxytryptamine 1 receptor in rat frontal cortex homogenates using [3H]5-HT as a radioligand. The class given is tissue-based. In outline:
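Frontal cortex from male Wistar rats (140–160 g), pellet in 0.05 M Tris with 10 μM pargyline and 4 mM Ca²⁺, 250–350 μg protein/sample. 2 nM [³H]-5-HT; nonspecific binding with 10 μM 5-HT; specific binding = total minus nonspecific. Eleven test concentrations, 0.1–10 000 nM, in duplicate.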

Assay [8] is filed under the species Rattus norvegicus. As to the kind of experiment: Effect of fluoxetine on the elevation of serum corticosterone at a dose 100 ug/mL, No pretreatment. Format: functional, organism-based. The method in brief:
(§4)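 Rats got fluoxetine HCl (10 mg/kg, ip) or no pretreatment. 16 h later, drug (0.3 mg/kg, sc, dilute HCl) or p-chloroamphetamine HCl (2.5 mg/kg, ip) was given, with decapitation 1 h after. Serum corticosterone was measured spectrofluorometrically. Results are mean ± SE, five male Wistar rats/group, P < 0.05.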

The species named for assay [9] is Rattus norvegicus. Description: Effect of […] on the elevation of serum corticosterone at a dose 100 ug/mL PCPA pretreament. Format: functional, organism-based. The method in brief: (§5)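 Rats got p-chlorophenylalanine (300 mg/kg, ip) or no pretreatment. 24 h later, drug (0.3 mg/kg, sc, dilute HCl) or p-chloroamphetamine HCl (2.5 mg/kg, ip) was given, and rats were killed 1 h after. Serum corticosterone was measured spectrofluorometrically. Results are mean ± SE, five male Wistar rats/group.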

The species named for assay [10] is Rattus norvegicus. Description: Effect of […] on the elevation of serum corticosterone at a dose 100 ug/mL No pretreatment. The class given is functional, organism-based. The method in brief:
as §5

Assay [11] is filed under the species Rattus norvegicus. Description: Effect of fluoxetine on the elevation of serum corticosterone at a dose 100 ug/mL, Fluoxetine pretreament. Format: functional, organism-based. In outline:
as §4

Assay [12] in a line: as §1. Format: functional. In outline:
as §2

Assay [13] deals with Rattus norvegicus. As to the kind of experiment: Effect on homovanillic acid concentration in rat striatum, after 3 mg/kg sc administration. Format: functional. Conditions: route subcutaneous. The method in brief:
(§6)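 Male Wistar rats (~150 g) were given drug or apomorphine HCl sc and decapitated 1 h later. Striatal DOPAC and HVA were quantified by LC with electrochemical detection. Results are mean ± SE, five rats/group, P < 0.05.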

The subject of assay [14] is Rattus norvegicus. As to the kind of experiment: Effect on homovanillic acid concentration in rat striatum, after 1 mg/kg sc administration. Format: functional. The conditions noted are these: route subcutaneous. In outline:
as §6

Assay [15] relates to Rattus norvegicus. As to the kind of experiment: Effect on homovanillic acid concentration in rat striatum, after 10 mg/kg sc administration. The conditions noted are these: route subcutaneous. Format: functional. The method in brief:
as §6

The subject of assay [16] is Rattus norvegicus. Description: Effect on 3,4-dihydroxyphenylacetic acid concentration in rat striatum, after 10 mg/kg sc administration. The conditions noted are these: route subcutaneous. Format: functional. The method in brief: as §6
In assay [17] the test system is Rattus norvegicus. As to the kind of experiment: Effect on 3,4-dihydroxyphenylacetic acid concentration in rat striatum, after 3 mg/kg sc administration. Format: functional. The conditions noted are these: route subcutaneous. In outline:
as §6

The test system of assay [18] is Rattus norvegicus. As to the kind of experiment: Effect on 3,4-dihydroxyphenylacetic acid concentration in rat striatum, after 1 mg/kg sc administration. Conditions: route subcutaneous. The class given is functional. The method in brief: as §6

Consider `C[C@H]1C=C2c3cccc4[nH]cc(c34)C[C@H]2N(C)C1`, for which the Selectivity ratio in [1] came to 1. Also, the IC50 in assay [2] worked out at 80 nM; in [3], 130 nM.

As for `C=C1C=C2c3cccc4[nH]cc(c34)C[C@H]2N(C)C1`, the Selectivity ratio in [1] came out at 7. Moreover, the concentration for half-maximal inhibition (IC50) in assay [2] is given as 20 nM; in assay [3] it was 140 nM.

Turning to `CN1C[C@H](CO)C[C@@H]2c3cccc4[nH]cc(c34)C[C@H]21`, in assay [1], the Selectivity ratio was found to be 4. The half-inhibitory concentration (IC50) in assay [4] turned out to be 120 nM; in [3], 450 nM.

As to `CN1C[C@H](CC#N)C=C2c3cccc4c3[C@@H](CN4)C[C@H]21`, the minimal effective dose in the assay with Rattus norvegicus [5] and in the assay with Rattus norvegicus [6] was 0.1 mg/kg in each case. Also, the Selectivity ratio in assay [1] is 106. In addition, the values for the IC50 in [2] and in assay [3] were 20 nM and 2120 nM, respectively.

Regarding `CN1C[C@H](CSc2ccccc2)C=C2c3cccc4c3[C@@H](CN4)C[C@H]21`, in assay [1], the Selectivity ratio was found to be 26. Moreover, the IC50 in assay [2] worked out at 8 nM; in assay [3], 210 nM.

As for `C[C@@H]1C=C2c3cccc4c3[C@H](C[C@H]2N(C)C1)CN4C`, in assay [1], the Selectivity ratio came out at 8. Moreover, the IC50 in assay [2] is recorded as 160 nM; in assay [3] it was 1250 nM.

Turning to `CN1C[C@H](CSc2ccccn2)C=C2c3cccc4c3[C@@H](CN4)C[C@H]21`, in [1], the Selectivity ratio was 28. Also, the half-inhibitory concentration (IC50) in assay [2] is listed as 3 nM; in assay [3] it was 110 nM.

For the compound `CN1C[C@H](CO)C=C2c3cccc4[nH]cc(c34)C[C@H]21`, the Selectivity ratio in assay [1] amounted to 11. In addition, the figures for the half-inhibitory concentration (IC50) in assay [2] and in [3] were 15 nM and 160 nM, respectively.

Regarding `C[C@@H]1C=C2c3cccc4[nH]cc(c34)C[C@H]2N(C)C1`, the Selectivity ratio in assay [1] was found to be 22. The half-inhibitory concentration (IC50) in assay [2] came out at 5 nM; in assay [3] it was 110 nM.

Take `C[C@@H]1C[C@@H]2c3cccc4c3[C@@H](CN4)C[C@H]2N(C)C1`: the half-maximal inhibitory concentration (IC50) stood at 390 nM in assay [7] and 4220 nM in [3]. Besides, the Selectivity ratio in assay [1] is 11.

Consider `CN1C[C@H](CO)C=C2c3cccc4c3[C@@H](CN4)C[C@H]21`, for which the minimal effective dose was found to be 0.1 mg/kg in the assay with Rattus norvegicus [5] and 1 mg/kg in the assay with Rattus norvegicus [6]. In [1], the Selectivity ratio came out at 102. Besides, the results for the IC50 in assay [4] and in assay [3] were 26 nM and 2650 nM, respectively.

Regarding `C=C1C=C2c3cccc4c3[C@@H](CN4)C[C@H]2N(C)C1`, the Selectivity ratio in assay [1] came out at 48. Moreover, the IC50 in [4] amounted to 80 nM; in [3] it was 3820 nM.

For the compound `CC(N)Cc1ccc(Cl)cc1` (configuration not stated), the Serum corticosterone in the assay filed under Rattus norvegicus [8] turned out to be 69.4 µg/mL; in the assay listed under Rattus norvegicus [9] it was 14.9 µg/mL; in the assay listed under Rattus norvegicus [10] it was 51.1 µg/mL; in the assay filed under Rattus norvegicus [11], 29.5 µg/mL.

In the case of `CC1=C[C@@H]2c3cccc4c3[C@@H](CN4)C[C@H]2N(C)C1`, the figures for the concentration for half-maximal inhibition (IC50) in assay [7] and in assay [3] were 130 nM and 1850 nM, respectively. Moreover, the Selectivity ratio in [1] came to 14.

Regarding `CSC[C@@H]1C=C2c3cccc4c3[C@@H](CN4)C[C@H]2N(C)C1`, the minimal effective dose was 1 mg/kg in the assay on Rattus norvegicus [5] and 0.1 mg/kg in the assay on Rattus norvegicus [6]. Moreover, the Selectivity ratio in assay [1] came out at 66. The IC50 came to 20 nM in assay [4] and 1330 nM in [3].

With `COC(=O)[C@@H]1C=C2c3cccc4c3[C@@H](CN4)C[C@H]2N(C)C1`, in assay [1], the Selectivity ratio came to 40. For the same compound, the IC50 in assay [2] came out at 40 nM; in assay [3], 1620 nM.

On to `C[C@H]1C=C2c3cccc4c3[C@@H](CN4)C[C@H]2N(C)C1`, for which the results for the minimal effective dose in the assay on Rattus norvegicus [5] and in the assay on Rattus norvegicus [6] were 0.003 mg/kg and 0.001 mg/kg, respectively. For the same compound, in assay [12], the Selectivity ratio is more than 50. For the same compound, the 50% inhibitory concentration (IC50) in [4] is listed as 20 nM; in [3] it was more than 1000 nM.

For the compound `CCCN1C[C@H](C)C=C2c3cccc4c3[C@@H](CN4)C[C@H]21`, the Selectivity ratio in assay [1] is more than 5. For the same compound, the IC50 in assay [2] was 240 nM; in [3], more than 1000 nM.

With `CN1CCc2cccc3c2[C@H]1Cc1ccc(O)c(O)c1-3` [APOMORPHINE], the HVA in the assay with Rattus norvegicus [13] turned out to be 1.14; in the assay on Rattus norvegicus [14], 1.59; with Rattus norvegicus [15], 0.91. Moreover, the figures for the DOPAC in the assay on Rattus norvegicus [16], with Rattus norvegicus [17] and with Rattus norvegicus [18] were 1.73, 2.33 and 2.97, respectively.

Take `CC1=C[C@@H]2c3cccc4[nH]cc(c34)C[C@H]2N(C)C1` [AGROCLAVINE]: the Selectivity ratio in assay [1] is 2. Also, the IC50 in assay [2] is recorded as 140 nM; in [3], 270 nM.
